An excerpt weighted towards active compounds, which were near 1.8% of everything screened.
Rpn11 inh: Rpn11 (PSMD14) deubiquitinase inhibitors, primary screen, biochemical, fluorescence polarization, uHTS | 26S proteasome non-ATPase regulatory subunit 14 (Homo sapiens), O00487 | human 26S proteasome, Ub4-pepOG fluorescence polarization; 20S core pre-blocked with epoxomicin | calls only at 20 µM | 0.59% of 360,000 active | AID 588493, 2011;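 active = inhibition at 20 µM, scaled to each plate's controls, above about 33%, limit read from the data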
CSN deneddyl inh: inhibitors of CSN-mediated cullin deneddylation, primary screen, biochemical, fluorescence polarization, uHTS; COP9 signalosome complex subunit 5 (Homo sapiens), Q92905; Purified CSN, SCF-Nedd8-OG deneddylation; inhibition, % at 12.5 µM; 0.38% of 360,000 active;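 active = pattern-corrected inhibition above about 35%, with an unprinted fluorescence ratio check between 0.5 and 1.5, limit read from the data, passing the limit was not always enough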;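 note: 0% = enzyme with substrate and 100% = substrate without enzyme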
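Material: human Csn5 produced in HEK293T cells; Input: enzyme 0.24 nM; Reagent: SCFSkp2-Nedd8OG substrate at 10 nM final; Dosing: 12.5 µM compound; Incubation: 90 min reaction at room temperature; Detection: fluorescence polarization of the substrate; Evaluation: % inhibition of substrate cleavage by Csn5; Control set: substrate-only high control, full reaction low control.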
HNF4A DNA FP: change in binding of human HNF4A to DNA, primary screen, biochemical, fluorescence polarization, FITC-DNA | Hepatocyte nuclear factor 4-alpha (Homo sapiens), P41235 | 0.3% of 360,000 active | AID 1224865, 2016 | activity change, % at 10 µM | 1 h; in the data active = activity change above about 30%, passing the limit was not always enough
TPT1 inhibitor: Candida albicans TPT1 enzyme inhibitors, primary screen, biochemical, fluorescence polarization | recombinant caTPT1, FP RNA substrate dephosphorylation | inhibition, % at 5 µM | 0.81% of 300,000 active;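 active = inhibition above the mean of all tested compounds plus 3 SD, set per screening campaign, cut at about 24% in these data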;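 note: plate controls were DMSO alone for no effect and ferristatin control at 100 nM for full effect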
SENP1 FRET inh: human SENP1 catalytic domain inhibitors, primary screen, biochemical, FRET, uHTS; Sentrin-specific protease 1 (Homo sapiens), Q9P0U3; recombinant SENP1 catalytic domain, CyPet-SUMO1-YPet FRET cleavage; inhibition, % at 10 µM; 0.21% of 360,000 active;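 active = inhibition at least 30% at 10 µM, raw YFP signal under a set limit, fluorescence ratio 0.5 to 1.5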;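 note: 0% = enzyme with DMSO and 100% = no enzyme wells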
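Assay system – human recombinant His6-tagged SENP1 catalytic domain enzyme · Input – SENP1 enzyme, 20 pM final · Buffer or medium – Tris pH 8 buffer plus EDTA, NaCl, BME, BSA, NP40, catalase · Schedule – 50 min reaction at room temperature · Technique – FRET read of cyan and yellow fluorescence · Control set – no-enzyme wells low, DMSO-plus-enzyme wells high control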
SUMO HTRF inh: inhibitors of in vitro SUMOylation cascade, primary screen, biochemical, HTRF, uHTS; SUMO-conjugating enzyme UBC9 (Homo sapiens), P63279; HTRF SUMOylation assay, SAE1/SAE2 + UBC9; inhibition, % at 35 µM; 0.36% of 290,000 active; in the data active = inhibition above about 50%, passing the limit was not always enough
Rpn11 confirm: Rpn11 (PSMD14) deubiquitinase inhibitors, confirmation, biochemical, fluorescence polarization, single concentration; inhibition, % at 20 µM; shares compounds with Rpn11 inh; 29% of 1,900 active; purified human 26S proteasome, Ub4-pepOG fluorescence polarization; proteasome pretreated with epoxomicin
MMP-2 inh: MMP-2 enzyme inhibition, confirmation, counter-screen for RPN11 inhibitor project, biochemical, fluorescence, single concentration. recombinant MMP-2, FRET peptide cleavage fluorescence. shares compounds with Rpn11 inh. AID 602330, 2012. 4% of 1,900 active. inhibition, % at 20 µM;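 note: human MMP-2 activated beforehand with APMA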
Target sequence (P08253 whole entry, looked up): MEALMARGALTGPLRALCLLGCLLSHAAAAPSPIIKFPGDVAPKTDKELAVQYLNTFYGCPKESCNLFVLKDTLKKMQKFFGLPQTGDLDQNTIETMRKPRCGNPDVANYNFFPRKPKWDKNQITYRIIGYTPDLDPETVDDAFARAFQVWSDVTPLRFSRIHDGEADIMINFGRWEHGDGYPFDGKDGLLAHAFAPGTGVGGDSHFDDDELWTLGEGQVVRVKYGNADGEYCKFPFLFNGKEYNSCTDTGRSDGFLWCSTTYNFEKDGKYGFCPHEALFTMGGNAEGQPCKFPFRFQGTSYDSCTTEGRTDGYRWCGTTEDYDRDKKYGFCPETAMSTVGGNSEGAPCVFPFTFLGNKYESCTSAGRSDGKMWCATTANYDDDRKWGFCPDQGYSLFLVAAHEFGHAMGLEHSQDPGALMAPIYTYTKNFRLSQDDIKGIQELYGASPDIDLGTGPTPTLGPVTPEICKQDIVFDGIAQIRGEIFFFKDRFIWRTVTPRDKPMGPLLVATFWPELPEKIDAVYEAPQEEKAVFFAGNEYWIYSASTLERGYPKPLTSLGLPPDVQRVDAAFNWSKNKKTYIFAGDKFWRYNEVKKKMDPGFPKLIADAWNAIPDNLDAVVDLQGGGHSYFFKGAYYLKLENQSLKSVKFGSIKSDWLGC
Thrombin inh: bovine thrombin protease inhibition, confirmation, counter-screen for Rpn11 inhibitor project, biochemical, fluorescence polarization, single concentration; 13% of 1,900 active; inhibition, % at 20 µM; bovine thrombin cleavage of Ub4-pepOG; shares compounds with Rpn11 inh;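 active = mean inhibition at least 40% at 20 µM, or signal 3 deviations below plate average, so some actives read negative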;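 note: plate controls were thrombin with DMSO for no effect and buffer wells lacking thrombin for full effect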
Numbers without * were called inactive; i = inactive; / = not tested or not shown; + = active, no number. Cut-off read from the data, not from the text of the source, unless noted: active = inhibition above about 40%; inactive = the rest.

SMILES	Rpn11 inh	CSN deneddyl inh	HNF4A DNA FP	TPT1 inhibitor	SENP1 FRET inh	SUMO HTRF inh	Rpn11 confirm	MMP-2 inh	Thrombin inh
COc1ccc(COc2ccsc2C(=O)Nc2ccc(Cl)c(Cl)c2)cc1	+	-3	1	3	2	18	9	-20	-13
O=C1c2ccccc2C(=O)c2cc(N3CCCCC3)ccc21	+	20	-7	/	95*	/	24	-18	21
O=c1c2c3nc4ccccc4nc3n(-c3ccc4c(c3)OCCO4)c2ncn1C1CCCC1	+	1	16	1	-103	-2	-2	-13	-18
C=C(C)CSc1nc2sc3c(c2c(=O)n1C1CCCCC1)CCN(C)C3	+	2	15	19	-35	25	18	-22	6
CCOc1ccc(S(=O)(=O)N2CCN(C(=O)COc3ccc(Br)cc3)CC2)cc1	i	3	6	/	3	/	/	/	/
COc1ccccc1C(=O)N/C(N)=N/c1nc2ccccc2o1	+	14	18	14	6	-2	51*	-38	8
Cc1cc(C(=O)NC2CCCc3ccccc32)c(C)o1 (stereo not given)	i	-4	4	1	-5	23	/	/	/
COc1ccc(C(C#N)=Cc2ccccc2OC)cc1	i	2	0	/	0	/	/	/	/
COc1cc(/C=N/NC(=O)c2cc3ccccc3cc2O)ccc1OCCN1CCCCC1	+	6	13	19	32	4	27	-5	-3
O=C(CCN1C(=O)/C(=C/C=C/c2ccccc2)SC1=S)Nc1ccccn1	+	11	18	20	3	44	-2	-10	-34
C=CCSc1nnc(NC(=O)c2cn(CC)c3nc(C)ccc3c2=O)s1	+	26	17	12	13	24	10	-64	12
COc1cccc(/C=C/C(=O)Nc2ccc(C(=O)Nc3cccc(S(N)(=O)=O)c3)cc2)c1OC	i	7	-2	1	-1	34	/	/	/
CCOC(=O)CCn1cnc2ccc([N+](=O)[O-])cc2c1=O	i	3	-1	-4	3	27	/	/	/
COc1ccccc1/C=C1/SC(=S)N(CCC(=O)Nc2cccnc2)C1=O	i	15	2	10	-11	1	/	/	/
O=c1[nH]c(=O)n(CCc2ccc(F)cc2)c(O)c1C=NCc1ccc2c(c1)OCO2	+	6	4	-1	-14	-7	17	-25	-14
Cc1nnc(N/N=C\c2ccc(-c3ccccc3[N+](=O)[O-])o2)n1N	+	3	0	7	-17	90	0	-37	-3
CCOC(=O)CC(=O)CSc1nc(-c2cccnc2)ccc1C#N	+	10	2	14	-26	39	-5	-26	-10
COc1ccc(/C=N/NC(=O)Nc2cccc3nsnc23)cc1OC	i	1	9	9	-33	26	/	/	/
CC(C)c1ccc(C2OCCCO2)cc1	i	2	4	/	-2	/	/	/	/
CCn1c2ccccc2c2cc(NC(=O)c3coc(=O)c(Br)c3)ccc21	i	-14	-46	9	-37	4	/	/	/
Cc1ccc(S(=O)(=O)NCC(=O)OC(C)C(=O)NCc2ccc3c(c2)OCO3)cc1 (stereo not given)	i	1	1	/	4	/	/	/	/
COc1ccccc1N(C)c1cc2c(c3c1ccn3C)C1CCC2O1 (stereo not given)	+	11	10	/	-3	/	-8	-57	3
CC(=O)N1CCN(S(=O)(=O)c2cccc(C(=O)NNC(=O)Cn3ccc(C(F)(F)F)n3)c2)CC1	i	-1	3	7	3	/	/	/	/
O=C1C2C(C(=O)N1Cc1ccco1)C1C=CC2C12CC2 (stereo not given)	i	-3	0	-1	1	17	/	/	/
O=C(O)c1cccc(N2C(=O)c3ccc(C(=O)c4cccc([N+](=O)[O-])c4)cc3C2=O)c1	i	-1	-8	1	2	10	/	/	/
SMILES	Rpn11 inh	CSN deneddyl inh	HNF4A DNA FP	TPT1 inhibitor	SENP1 FRET inh	SUMO HTRF inh	Rpn11 confirm	MMP-2 inh	Thrombin inh
CCN(CC)CCCCCC(=O)Nc1ccccc1C(=O)Nc1ccccc1	i	-3	-3	-1	3	15	/	/	/
COC(=O)Cc1c(OC)ccn(CCc2c[nH]c3ccccc23)c1=O	i	-2	0	-2	3	10	/	/	/
CC(C)(C)Cc1c(-c2cccc(Cl)c2)nc2ccc(Cl)cn12	+	6	24	/	20	/	-6	52*	3
Cc1ccc2nc(-c3ccc(NC(=O)c4ccco4)cc3)[nH]c2c1	+	44*	2	-1	1	9	8	-96	-8
Cn1c(=O)oc2cc(S(=O)(=O)N3CCN(c4ccccc4F)CC3)ccc21	+	18	8	7	20	13	71*	-35	16
O=C(Nc1ccc(N2CCCC2)cc1)c1cc(Cl)ccc1Cl	+	23	14	3	-1	-2	3	-11	-10
Cc1ccc(C(=O)O)cc1-c1ccc(C=C2C(=O)c3ccccc3C2=O)o1	+	27	-11	30*	16	10	16	-43	7
O=C(N/N=C\c1ccc(-c2ccc([N+](=O)[O-])cc2)o1)C1COc2ccccc2O1 (stereo not given)	+	-12	10	22	-29	19	46*	5	-23
Clc1ccc(C2=NN(c3ccccc3)C(c3ccco3)C2)cc1 (stereo not given)	i	-7	-2	3	-41	12	/	/	/
Cc1ccc(Cn2ncc3c(N4CCN(c5ccc(C)cc5)CC4)ncnc32)cc1	+	-1	-32	-1	-1	8	-3	11	4
Cc1cc(O)c(C(=O)/C=C/c2ccccc2)c(=O)o1	i	11	3	/	-26	17	/	/	/

Assay outcomes as filed in PubChem BioAssay.
